Test results published in ChEMBL document CHEMBL4308915, “Synthesis of novel pyrazoline derivatives and the evaluation of death mechanisms involved in their antileukemic activity” (Bioorg Med Chem, 2019).
pIC50: −log10 of the molar value. Calls of active or inactive are those of the source. The calls are words filed in the database; no cut-off is given here.

What was measured:
[1] = system: K562; assay: Cytotoxicity against human K562 cells assessed as reduction in cell viability after 48 hrs by MTT assay; format: functional, cell-based; details: K562, 48 h
[2] = system: Jurkat; assay: Induction of apoptosis in human Jurkat cells assessed as increase in membrane blebbing at 30.08 uM by acridine orange/ethidium bromide staining-based fluorescence microscopic analysis; format: functional, cell-based
[3] = Selectivity index, ratio of IC50 for human PBMC to IC50 for human Jurkat cells after 24 hrs; format: toxicity; details: PBMC versus Jurkat cells, read-out: Ratio IC50
Outline: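 MTT viability after 24 h exposure to 1-100µM; untreated control OD taken as 100%. IC50 by curve fitting in each line and in PBMC from six healthy donors (Ficoll-Hypaque). SI = IC50 PBMC / IC50 tumor line; SI ≥5 high, 2–5 moderate, <2 low.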

[4] = system: Jurkat; assay: Induction of apoptosis in human Jurkat cells assessed as increase in chromatin condensation at 30.08 uM by acridine orange/ethidium bromide staining-based fluorescence microscopic analysis; format: functional, cell-based
[5] = system: B16-F10; assay: Cytotoxicity against mouse B16F10 cells assessed as reduction in cell viability after 48 hrs by MTT assay; format: functional, cell-based; details: B16-F10, 48 h
[6] = Hemolytic activity in human RBC at 9 times IC50 relative to control; format: ADME, cell-based, Erythrocyte; details: red blood cells (erythrocytes), read-out: Activity
Outline: (§1)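 RBC from healthy non-smoking volunteers incubated with increasing concentrations of the selected pyrazolines. Saline served as the 0% lysis control and distilled water as the 100% lysis control. Percent hemolysis calculated relative to these controls.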

[7] = system: Jurkat; assay: Induction of apoptosis in human Jurkat cells assessed reduction in cells with intact mitochondrial membrane potential at 30.08 uM after 12 hrs by flow cytometric analysis relative to control; format: functional; design: scale not given: the % may be the effect or the level left
[8] = system: Jurkat; assay: Cytotoxicity against human Jurkat cells assessed as reduction in cell viability after 48 hrs by MTT assay; format: functional, cell-based
[9] = system: K562; assay: Induction of apoptosis in human K562 cells assessed as increase in loss of membrane integrity at 32 uM by acridine orange/ethidium bromide staining-based fluorescence microscopic analysis; format: functional, cell-based
[10] = system: Jurkat; assay: Induction of apoptosis in human Jurkat cells assessed as increase in AIF release at 30.08 uM after 12 hrs by flow cytometric analysis relative to control; format: functional
[11] = system: Jurkat; assay: Cytotoxicity against human Jurkat cells assessed as reduction in cell viability after 24 hrs by MTT assay; format: functional, cell-based
Outline: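 MTT viability after 24 h exposure. Cells seeded at 5x10^4 per well and tested at 1-100 µM. Optical density of untreated cells set as 100% viable. IC50 derived by curve fitting. PBMC from healthy non-smoking volunteers, isolated by Ficoll-Hypaque.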

[12] = system: PBMC; assay: Cytotoxicity against human PBMC assessed as reduction in cell viability after 72 hrs by MTT assay; format: cell-based
[13] = system: Jurkat; assay: Induction of apoptosis in human Jurkat cells assessed as decrease in Bcl2 expression at 30.08 uM after 12 hrs by flow cytometric analysis relative to control; design: scale not given: the % may be the effect or the level left
[14] = Hemolytic activity in human RBC at 1 time IC50 relative to control; format: ADME, cell-based, Erythrocyte; details: red blood cells (erythrocytes), read-out: Activity; outline: as §1

With `COc1cc(C2=NN(C(C)=O)C(c3ccc(Br)cc3)C2)cc(OC)c1OC` (centres undefined) as the molecule, how does the pIC50 [1] read?
Its pIC50 is 4.79.

What about the Activity [2] of the same molecule?
The Activity was “Active”.

What about the selectivity ratio at 24 h [3] of the same molecule?
The selectivity ratio at 24 h was 10.6.

And the Activity [4]?
Its Activity is “Active”.

And the pIC50 [5]?
Its pIC50 is 4.14.

And the hemolysis at 9 times IC50 [6]?
Its hemolysis at 9 times IC50 is 6%.

What about the Activity [7] of the same molecule?
Its Activity is 32.9%.

What about the pIC50 [8] of the same molecule?
The pIC50 was 4.76.

What about the Activity [9] of the same molecule?
The Activity was “Active”.

What about the Activity [10] of the same molecule?
The Activity was 33.2%.

And the pIC50 [11]?
The pIC50 was 4.51.

And the pIC50 [12]?
The pIC50 was 3.93.

What about the Activity [13] of the same molecule?
Its Activity is 12.9%.

What about the hemolysis at 1 times IC50 [14] of the same molecule?
Its hemolysis at 1 times IC50 is 0.9%.
